These results are taken from ChEMBL document CHEMBL3797074, “Synthesis and optimization of N-heterocyclic pyridinones as catechol-O-methyltransferase (COMT) inhibitors” (Bioorg Med Chem Lett, 2016).

The target of series [1] is T1, Catechol O-methyltransferase (Homo sapiens, UniProt P21964).
T1 sequence (P21964 whole entry): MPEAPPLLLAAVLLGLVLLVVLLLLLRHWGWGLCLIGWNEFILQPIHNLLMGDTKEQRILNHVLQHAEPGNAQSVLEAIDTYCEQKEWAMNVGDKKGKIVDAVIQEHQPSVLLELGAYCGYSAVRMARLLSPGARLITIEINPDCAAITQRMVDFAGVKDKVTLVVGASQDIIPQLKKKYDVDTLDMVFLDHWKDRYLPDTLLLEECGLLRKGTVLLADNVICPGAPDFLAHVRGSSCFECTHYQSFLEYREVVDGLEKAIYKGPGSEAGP
As to the kind of experiment: Inhibition of recombinant human C-terminal His6-tagged soluble COMT transfected in Escherichia coli BL21-Gold (DE3) using SAM/dopamine as substrate preincubated for 2 hrs followed by substrate addition measured after 25 mins by SAC TAMRA tracer-based fluorescence polarization assay.

Series [2] in a line: Plasma clearance in rat at 0.5 mg/kg, iv. Format: ADME, organism-based. Put shortly: (§1)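 Rat PK after a single intravenous dose of 0.5 mg/kg given in DMSO. Plasma clearance, volume of distribution and half-life were derived from the plasma data.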
Series [3] concerns the target T1, Catechol O-methyltransferase. As to the kind of experiment: Inhibition of recombinant human C-terminal His6-tagged MB-COMT expressed in Bacmid using SAM/dopamine as substrate preincubated for 2 hrs followed by substrate addition measured after 25 mins by SAC TAMRA tracer-based fluorescence polarization assay. (In general: Polarisation of emitted light reports the rotation of a fluorescent probe.)

Series [4] in a line: Plasma concentration in rat at 100 mg/kg, ip after 1 hr. Format: ADME, organism-based. Put shortly: (§2)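 Rats dosed intraperitoneally at 30 or 100 mg/kg. Plasma and cerebrospinal fluid were sampled one hour after dosing, and drug concentrations were measured in each.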
For series [5], the system named is Rattus norvegicus. As to the kind of experiment: In vivo inhibition of MB-COMT in ip dosed rat assessed as increase in dihydroxyphenylacetic acid level in cerebrospinal fluid after 1 hr. Format: functional, organism-based. The procedure, abridged: (§3)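 Rats were dosed intraperitoneally, and cerebrospinal fluid was collected one hour later. HVA and DOPAC levels were measured and compared with vehicle by ANOVA, with significance set at p<0.05.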

The nature of series [6]: Intrinsic clearance in rat hepatocytes. The note with it: read-out: CLH. Format: ADME, cell-based, Hepatocyte.
Series [7] deals with T2, Catechol O-methyltransferase (Rattus norvegicus, UniProt P22734).
T2 sequence (P22734 whole entry): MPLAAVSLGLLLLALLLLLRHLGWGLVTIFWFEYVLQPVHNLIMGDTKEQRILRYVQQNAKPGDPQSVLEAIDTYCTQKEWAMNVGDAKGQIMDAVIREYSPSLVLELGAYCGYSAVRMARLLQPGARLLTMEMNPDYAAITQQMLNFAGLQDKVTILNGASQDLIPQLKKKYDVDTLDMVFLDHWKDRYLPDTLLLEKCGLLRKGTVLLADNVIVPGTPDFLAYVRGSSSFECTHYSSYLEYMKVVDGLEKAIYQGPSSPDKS
Kind of series: Inhibition of recombinant rat C-terminal His10-tagged MB-COMT transfected in Escherichia coli BL21-CodonPlus(DE3)-RIPL using SAM/dopamine as substrate preincubated for 2 hrs followed by substrate addition measured after 25 mins by SAC TAMRA tracer-based fluorescence polarization assay.

The nature of series [8]: Half life in rat at 0.5 mg/kg, iv. The class given is ADME, organism-based. The note with it: in vivo. The procedure, abridged: as §1
The nature of series [9]: Drug uptake in rat cerebrospinal fluid at 100 mg/kg, ip after 1 hr. The note with it: read-out: Drug uptake. Format: ADME, organism-based. The procedure, abridged:
as §2

The nature of series [10]: Plasma concentration in rat at 30 mg/kg, ip after 1 hr. The class given is ADME, organism-based. The procedure, abridged:
as §2

A short description of series [11]: Volume of distribution in rat at 0.5 mg/kg, iv. The note with it: in vivo. Format: ADME, organism-based. Put shortly: as §1
The subject of a further series is Cerebrospinal fluid. As to the kind of experiment: Drug uptake in rat cerebrospinal fluid at 30 mg/kg, ip after 1 hr. The note with it: in vivo, BLD = below limit of detection. Format: ADME, organism-based. Put shortly:
as §2

In series [12] the test system is Rattus norvegicus. Kind of series: In vivo inhibition of MB-COMT in ip dosed rat assessed as decrease in homovanillic acid level in cerebrospinal fluid after 1 hr. The class given is functional, organism-based. Put shortly:
as §3

Series [13] is described as follows: Intrinsic clearance in human hepatocytes. Format: ADME, cell-based, Hepatocyte. The following applies: read-out: CLH.

As to `O=c1ccn(-c2cc(-c3ccccc3)ccn2)cc1O`, the IC50 was found to be 3020 nM in series [1], 40 nM in [3] and 15 nM in series [7]. The clearance in series [2] was determined as 94 mL/min/kg. For the same compound, the concentration at 1 h in series [4] turned out to be 3600 nM; in series [9], 410 nM; in series [10] it was 70 nM. In addition, the inhibition entry in the series on Rattus norvegicus [5] and in the series with Rattus norvegicus [12] was “Dose-dependent effect” each time. In addition, the CLint scaled stood at 448 mL/min/kg in series [6] and 74 mL/min/kg in series [13]. Besides, in series [8], the half-life was 24 min. Also, the Vd in series [11] was found to be 1.9 L/kg. The Drug uptake entry in the series on Cerebrospinal fluid was “BLD”.
Turning to `CC(C)(C)c1nc(-c2ccnc(-n3ccc(=O)c(O)c3)c2)cs1`, the IC50 in series [3] came out at 101 nM; in series [7] it was 15 nM.
On to `O=c1ccn(-c2nccc3ccccc23)cc1O`, for which the IC50 came out at 1270 nM in series [1] and 962 nM in series [3].
Consider `O=c1ccn(-c2cc(-c3ccncc3)ccn2)cc1O`, for which the IC50 in [3] turned out to be 672 nM.
For the compound `Cc1cn2nc(-n3ccc(=O)c(O)c3)ccc2n1`, the IC50 is 1670 nM in [1] and greater than 5000 nM in series [3].
As to `O=c1ccn(-c2nc(-c3ccccn3)cs2)cc1O`, the IC50 in [1] and in [3] was greater than 5000 nM throughout.
With `O=c1ccn(-c2cc(-c3cccnc3)ccn2)cc1O`, the IC50 in series [3] amounted to 574 nM.
For the compound `O=c1ccn(-c2ccnc(-c3ccccc3)c2)cc1O`, the IC50 in series [1] is 2320 nM; in series [3], 456 nM.
For `O=c1ccn(-c2cc(-c3cccc(C(F)(F)F)n3)ccn2)cc1O`, the values for the concentration for half-maximal inhibition (IC50) in series [3] and in series [7] were 84 nM and 11 nM, respectively.
As to `O=c1ccn(-c2cc(-c3ccc(Cl)c(Cl)c3)ccn2)cc1O`, the clearance in series [2] was 200 mL/min/kg. For the same compound, the IC50 turned out to be 35 nM in series [3] and 27 nM in [7]. Besides, the CLint scaled in series [13] came to 292 mL/min/kg.
Take `O=c1ccn(-c2ncccc2-c2ccccc2)cc1O`: the IC50 in series [1] and in series [3] was greater than 5000 nM each time.
`O=c1ccn(-c2cc(-c3ccccn3)ccn2)cc1O`: in series [3], the IC50 was determined as 826 nM.
In the case of `O=c1ccn(-c2cc(-c3cnn(Cc4ccccc4)c3)ccn2)cc1O`, the IC50 in series [3] is 49.5 nM; in series [7] it was 28 nM.
Turning to `O=c1ccn(-c2nccc(-c3ccccc3)c2F)cc1O`, the IC50 came to 946 nM in [1] and 55 nM in [3].
The matching figures for `O=c1ccn(-c2cccc(-c3ccccc3)n2)cc1O`: 2580 nM and 128 nM.
The matching figures for `O=c1ccn(-c2ccnc(-c3ccccc3)n2)cc1O`: 2050 nM and 706 nM.
For `O=c1ccn(-c2cccc(-c3ccccc3)c2)cc1O`, the clearance in series [2] stood at 58 mL/min/kg. The figures for the CLint scaled in series [6] and in series [13] were 583 mL/min/kg and 320 mL/min/kg, respectively.

By IC50 is commonly meant the concentration at which inhibition is half-maximal. As a reminder, the clearance is the rate of elimination divided by the concentration. Higher therefore signals efficient removal. For orientation: half-life means the time in which the quantity being followed falls by half. Lower therefore signals rapid decline. The Vd is a proportionality between amount in the body and measured concentration, not a real space. A low value points to little distribution into tissue.
